pIC50, pKi: −log10 of the molar value.
Columns and labels:
Steryl-sulfatase [1] = target: T1, Steryl-sulfatase (Homo sapiens, UniProt P08842); assay: Inhibitory concentration against human steroid sulfatase expressed in CHO cells; format: cell-based
T1 sequence (P08842 whole entry): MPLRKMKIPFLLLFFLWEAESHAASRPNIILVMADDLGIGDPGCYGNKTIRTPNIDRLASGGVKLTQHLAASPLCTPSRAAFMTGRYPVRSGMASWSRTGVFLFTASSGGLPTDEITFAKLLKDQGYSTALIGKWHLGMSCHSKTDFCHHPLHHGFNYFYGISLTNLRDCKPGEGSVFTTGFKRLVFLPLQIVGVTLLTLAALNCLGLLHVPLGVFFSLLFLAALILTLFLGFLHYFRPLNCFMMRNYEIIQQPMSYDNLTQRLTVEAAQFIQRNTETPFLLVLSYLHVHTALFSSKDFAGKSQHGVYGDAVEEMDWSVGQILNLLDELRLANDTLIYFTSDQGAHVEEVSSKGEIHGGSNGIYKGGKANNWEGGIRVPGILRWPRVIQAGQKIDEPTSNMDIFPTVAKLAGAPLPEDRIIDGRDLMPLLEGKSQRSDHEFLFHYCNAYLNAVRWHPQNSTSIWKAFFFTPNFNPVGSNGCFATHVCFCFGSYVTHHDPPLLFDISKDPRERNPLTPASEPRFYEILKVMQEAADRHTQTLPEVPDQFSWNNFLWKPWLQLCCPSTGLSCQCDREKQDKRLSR
Procedure, shortened: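 Intact recombinant CHO cells overexpressing STS, live-cell variant for reversible inhibitors; 4-methylumbelliferyl sulfate substrate at 0.5 mM, 4 h incubation with inhibitor; fluorimetric read-out of substrate cleavage, IC50 determined.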

Steryl-sulfatase [2] = target: T1, Steryl-sulfatase; assay: Inhibitory concentration against human steroid sulfatase
Procedure, shortened: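 Human STS purified to homogeneity from recombinant CHO cells; fluorimetric assay following cleavage of 4-methylumbelliferyl sulfate (fixed at 0.75 mM) at 37 °C, 1 h incubations with or without inhibitor. Initial velocity taken from the linear phase as fluorescence units per min; IC50 derived by a previously described method.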

Steryl-sulfatase [3] = target: T1, Steryl-sulfatase; assay: Inhibitory constant against human Steroid sulfatase
Procedure, shortened: (§1)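 Purified human STS (from recombinant CHO cells) at 37 °C; 4-methylumbelliferyl sulfate cleavage monitored fluorimetrically, substrate varied 0.05–2 mM at several inhibitor concentrations. Initial velocities from the linear phase (fluorescence units per min); Ki calculated from Hanes plots ([S]/v versus [S]).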

Steryl-sulfatase [4] = target: T1, Steryl-sulfatase; assay: Inhibitory constant against human steroid sulfatase; procedure, shortened: as §1

Compound	pIC50 (Steryl-sulfatase [1])	pIC50 (Steryl-sulfatase [2])	pKi (Steryl-sulfatase [3])	pKi (Steryl-sulfatase [4])
O=C(Cc1ccccc1)O[C@H]1C[C@H]2CC[C@@H](C1)N2C(=O)NS(=O)(=O)c1ccc(Cl)cc1	5.20	6.04	–	–
CC(C)(C)OC(=O)N1CCC(C(=O)NS(=O)(=O)c2cc(Cl)cc(Cl)c2)CC1	5.90	–	–	–
CC(C)(C)OC(=O)N1CCC(C(=O)NS(=O)(=O)c2c(Cl)sc(Cl)c2Br)CC1	6.57	7.59	7.92	–
CC(C)(C)OC(=O)N1CCC(C(=O)NS(=O)(=O)c2ccc(Cl)cc2)CC1	5.01	5.07	–	4.79
CC(C)(C)OC(=O)N1CCC(C(=O)NS(=O)(=O)c2cc(C(F)(F)F)cc(C(F)(F)F)c2)CC1	6.11	6.68	–	6.66
CC(C)(C)OC(=O)N1CCC(C(=O)NS(=O)(=O)c2c(Cl)cccc2Cl)CC1	5.00	–	–	–
CC(C)(C)OC(=O)N1CCN(C(=O)NS(=O)(=O)c2ccc(Cl)cc2)CC1	4.92	5.44	–	4.84

— ChEMBL document CHEMBL1144338, “N-Acyl arylsulfonamides as novel, reversible inhibitors of human steroid sulfatase” (Bioorg Med Chem Lett, 2005)
